ChEMBL document CHEMBL2169855, “Carbamoyl pyridone HIV-1 integrase inhibitors. 1. Molecular design and establishment of an advanced two-metal binding pharmacophore” (J Med Chem, 2012)

Tests used:
[1] = target: Human immunodeficiency virus type 1 integrase (Human immunodeficiency virus 1, UniProt Q7ZJM1); test: Inhibition of HIV1 integrase strand transfer activity using pre-incubation and wash with Mg2+ cofactor by ELISA based microtiter plate integration assay
In short: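 Preformed IN–substrate DNA complex on microtiter plate, unbound IN washed out; compound preincubated with complex 30 min at 30 °C in 30 mM MOPS pH 7.2, 10 mM DTT, 5% glycerol, 100 μg/mL BSA; Mg2+ 15 mM throughout; strand transfer started with digoxigenin-labeled target DNA, products quantified by anti-Dig ELISA; mean ± sd of three independent experiments.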

[2] = Cytotoxicity against human MT4 cells incubated for 4 days by MTT assay; type: cell-based
In short: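 Uninfected MT-4 cells, 2.5 × 10^4/well, cultured with graded compound concentrations for 4 days; growth inhibition measured by MTT absorbance at 560 and 690 nm.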

[3] = test system: Human immunodeficiency virus 1; test: Inhibition of wild type HIV1 3B infected in human MT4 cells using cells pre-incubated with compound for 1 hr measured 4 days post viral infection by MTT assay; type: functional, organism-based; conditions: Human immunodeficiency virus 1, 3B
In short: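 MT-4 cells (2.5 × 10^4/well, RPMI 1640 + 10% FBS) exposed to compound dilutions 1 h, then infected with HIV-1 IIIB (MOI 0.001 or TCID50 4 to 10); after 4 days viability read by MTT absorbance at 560/690 nm; mean ± sd of three independent experiments.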

[4] = test system: Human immunodeficiency virus 1; test: Inhibition of wild type HIV1 3B infected in human MT4 cells using cells pre-incubated with compound for 1 hr measured 4 days post viral infection in presence of 20 mg/ml HSA by MTT assay; type: functional, organism-based; conditions: Human immunodeficiency virus 1, 3B
[5] = Terminal half life in fed rat at 1 mg/kg, iv measured up to 24 hrs; type: ADME, organism-based; set-up: dose 1 mg/kg, route intravenous; conditions: in vivo, read-out: beta t1/2 (converted)
In short: (§1)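 Intravenous 1 mg/kg, fed conditions; vehicle DMA/PEG/saline (1:4:5) for rats, 50 mM N-methylglucamine in 3% mannitol for dogs and monkeys; rat blood via jugular cannula; plasma collected up to 24 h, centrifuged 16000g 3 min, held at −20 °C; noncompartmental analysis.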

[6] = Oral bioavailability in fed beagle dog at 5 mg/kg measured up to 24 hrs; type: ADME, organism-based, Canis lupus familiaris; conditions: in vivo
[7] = Terminal half life in fed cynomolgus monkey at 1 mg/kg, iv measured up to 24 hrs; type: ADME, organism-based, Macaca fascicularis; set-up: dose 1 mg/kg, route intravenous; conditions: in vivo, read-out: beta t1/2 (converted); in short: as §1
[8] = Ratio of Plasma concentration in fed cynomolgus monkey at 5 mg/kg, po measured at 24 hrs to IC50 for wild type HIV1 3B infected in human MT4 cells in presence of 20 mg/ml HSA
[9] = Volume of distribution at steady state in fed rat at 1 mg/kg, iv measured up to 24 hrs; type: ADME, organism-based; set-up: dose 1 mg/kg, route intravenous; conditions: in vivo, read-out: Vdss; in short: as §1
[10] = test system: Human immunodeficiency virus 1; test: Resistance index, ratio of IC50 for HIV1 3B containing integrase Y143R mutant to IC50 for wild type HIV1 3B; type: functional
In short: (§2)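 Integrase mutations introduced into pNL432 molecular clone; plasmids transfected into 293T cells, supernatants harvested after 2 days and stored at −80 °C. Mutant and wild-type viruses tested in HeLa-CD4 cells carrying HIV-1 LTR-driven β-galactosidase reporter. Fold change is mutant IC50 over wild-type IC50.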

[11] = Half life in fed rat at 5 mg/kg, po measured up to 24 hrs; type: ADME, organism-based; set-up: dose 5 mg/kg, route oral; conditions: in vivo
[12] = test system: Human immunodeficiency virus 1; test: Potency shift, ratio of IC50 for wild type HIV1 3B infected in human MT4 cells in presence of 20 mg/ml HSA to IC50 for wild type HIV1 3B infected in human MT4 cells in absence of HSA; type: functional
In short: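 MT-4 cells (2.5 × 10^4/well) preincubated 1 h with graded compound, then infected with HIV-1 IIIB (MOI 0.001 or TCID50 4 to 10), with or without human serum albumin 20 mg/mL; after 4 days viability read by MTT absorbance at 560/690 nm. Fold-shift = IC50 with HSA over IC50 without.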

[13] = Oral bioavailability in fed rat at 5 mg/kg measured up to 24 hrs; type: ADME, organism-based; conditions: in vivo
[14] = Volume of distribution at steady state in fed beagle dog at 1 mg/kg, iv measured up to 24 hrs; type: ADME, organism-based, Canis lupus familiaris; set-up: dose 1 mg/kg, route intravenous; conditions: in vivo, read-out: Vdss; in short: as §1
[15] = Total clearance in fed cynomolgus monkey at 1 mg/kg, iv measured up to 24 hrs; type: ADME, organism-based, Macaca fascicularis; set-up: dose 1 mg/kg, route intravenous; conditions: in vivo; in short: as §1
[16] = Plasma concentration in fed rat at 5 mg/kg, po measured at 24 hrs; type: ADME, organism-based; set-up: dose 5 mg/kg, route oral
[17] = test system: Human immunodeficiency virus 1; test: Resistance index, ratio of IC50 for HIV1 3B containing integrase N155H mutant to IC50 for wild type HIV1 3B; type: functional; in short: as §2
[18] = Volume of distribution at steady state in fed cynomolgus monkey at 1 mg/kg, iv measured up to 24 hrs; type: ADME, organism-based, Macaca fascicularis; set-up: dose 1 mg/kg, route intravenous; conditions: in vivo, read-out: Vdss; in short: as §1
[19] = Total clearance in fed rat at 1 mg/kg, iv measured up to 24 hrs; type: ADME, organism-based; set-up: dose 1 mg/kg, route intravenous; conditions: in vivo; in short: as §1
[20] = Oral bioavailability in fed cynomolgus monkey at 5 mg/kg measured up to 24 hrs; type: ADME, organism-based, Macaca fascicularis; conditions: in vivo
[21] = test system: Human immunodeficiency virus 1; test: Resistance index, ratio of IC50 for HIV1 3B containing integrase Q148K mutant to IC50 for wild type HIV1 3B
[22] = Ratio of Plasma concentration in fed beagle dog at 5 mg/kg, po measured at 24 hrs to IC50 for wild type HIV1 3B infected in human MT4 cells in presence of 20 mg/ml HSA
[23] = AUC (0 to infinity) in fed rat at 5 mg/kg, po measured up to 24 hrs; type: ADME, organism-based; set-up: time infinity, dose 5 mg/kg, route oral; conditions: plasma
[24] = Ratio of Plasma concentration in fed rat at 5 mg/kg, po measured at 24 hrs to IC50 for wild type HIV1 3B infected in human MT4 cells in presence of 20 mg/ml HSA
[25] = Total clearance in fed beagle dog at 1 mg/kg, iv measured up to 24 hrs; type: ADME, organism-based, Canis lupus familiaris; set-up: dose 1 mg/kg, route intravenous; conditions: in vivo; in short: as §1
[26] = Inhibition of CYP450; type: ADME
[27] = Terminal half life in fed beagle dog at 1 mg/kg, iv measured up to 24 hrs; type: ADME, organism-based, Canis lupus familiaris; set-up: dose 1 mg/kg, route intravenous; conditions: in vivo, read-out: beta t1/2 (converted); in short: as §1

Chain of Human immunodeficiency virus type 1 integrase (Q7ZJM1 whole entry): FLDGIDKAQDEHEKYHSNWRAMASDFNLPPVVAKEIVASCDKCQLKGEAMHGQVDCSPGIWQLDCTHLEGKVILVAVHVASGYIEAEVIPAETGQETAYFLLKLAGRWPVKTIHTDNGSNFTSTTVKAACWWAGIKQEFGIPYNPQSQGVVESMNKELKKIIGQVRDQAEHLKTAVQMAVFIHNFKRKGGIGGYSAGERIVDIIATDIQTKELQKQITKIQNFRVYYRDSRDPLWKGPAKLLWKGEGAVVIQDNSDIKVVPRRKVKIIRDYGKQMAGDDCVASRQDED

Question: With `CN(C)C(=O)c1[nH]cc(C(=O)NCc2ccc(F)cc2)c(=O)c1O` as the compound, how does the IC50 [1] read?
Answer: 540 nM

Question: And the CC50 at 96 h [2]?
Answer: 5100 nM

Question: And the IC50 [3]?
Answer: 1600 nM

Question: With `Cc1nnc(C(=O)NC(C)(C)c2nc(C(=O)NCc3ccc(F)cc3)c(O)c(=O)n2C)o1` [RALTEGRAVIR] as the compound, how does the IC50 [4] read?
Answer: 29 nM

Question: What about the IC50 [3] of the same compound?
Answer: 6.2 nM

Question: Which IC50 [1] does the source give for `NC(=O)c1[nH]cc(C(=O)NCc2ccc(F)cc2)c(=O)c1O` here?
Answer: 380 nM

Question: What about the CC50 at 96 h [2] of the same compound?
Answer: 40000 nM

Question: What about the IC50 [3] of the same compound?
Answer: 5500 nM

Question: What does the source list for `O=C(NCCO)c1[nH]cc(C(=O)NCc2ccc(F)cc2)c(=O)c1O`?
Answer: IC50 [1]: 300 nM; CC50 at 96 h [2]: > 200000 nM; IC50 [3]: 5500 nM

Question: With `COCCNC(=O)c1[nH]cc(C(=O)NCc2ccc(F)cc2)c(=O)c1O` as the compound, how does the IC50 [1] read?
Answer: 130 nM

Question: What about the CC50 at 96 h [2] of the same compound?
Answer: 16000 nM

Question: And the IC50 [3]?
Answer: 110 nM

Question: With `O=C(O)c1[nH]cc(C(=O)NCc2ccc(F)cc2)c(=O)c1O` as the compound, how does the IC50 [1] read?
Answer: 10 nM

Question: And the CC50 at 96 h [2]?
Answer: > 200000 nM

Question: What about the IC50 [3] of the same compound?
Answer: 1400 nM

Question: What does the source list for `COC(=O)c1[nH]cc(C(=O)NCc2ccc(F)cc2)c(=O)c1O`?
Answer: half-life [5]: 4.7 h; bioavailability [6]: 46%; half-life [7]: 5.3 h; IC50 [4]: 120 nM; Ratio [8]: 1.6; Vd [9]: 0.2 L/kg; Ratio IC50 [10]: 1.5; half-life [11]: 4.2 h; IC50 [1]: 18 nM; Ratio IC50 [12]: 12; bioavailability [13]: 53%; Vd [14]: 0.14 L/kg; clearance [15]: 2.4 mL/min/kg; concentration at 24 h [16]: 130 ng/mL; Ratio IC50 [17]: 21; Vd [18]: 0.3 L/kg; CC50 at 96 h [2]: 19000 nM; clearance [19]: 1.2 mL/min/kg; bioavailability [20]: 22%; Ratio IC50 [21]: 200; IC50 [3]: 10 nM; Ratio [22]: 6; AUC(0-inf) [23]: 41200 ng·h/mL; Ratio [24]: 3.4; clearance [25]: 0.84 mL/min/kg; inhibition (INH) [26]: Not Active; half-life [27]: 3.8 h

Question: For `COc1cc2c(cc1Cc1cccc(Cl)c1F)c(=O)c(C(=O)O)cn2[C@H](CO)C(C)C` [ELVITEGRAVIR], which IC50 [4] is on record?
Answer: 29 nM

Question: What about the IC50 [3] of the same compound?
Answer: 1.3 nM

Question: Which IC50 [1] does the source give for `CNC(=O)c1[nH]cc(C(=O)NCc2ccc(F)cc2)c(=O)c1O` here?
Answer: 1300 nM

Question: What about the CC50 at 96 h [2] of the same compound?
Answer: 8500 nM

Question: And the IC50 [3]?
Answer: 120 nM
